Results from paper PMC8451875 (British Journal of Clinical Pharmacology, 2021).

Key:
[1] = Phase I 2-way drug interaction study, steady-state plasma pharmacokinetics; format: in vivo, healthy adults
Summary of the method: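 After an overnight fast of ≥8 h and a moderate-fat meal 30 min before dosing, each drug was given once daily in fixed sequence. Plasma was sampled predose daily, then postdose on the final dosing day at 1–24 h, extended to 72 h or 96 h. Noncompartmental ln-transformed AUC0-t, Cmax and Ct were fitted by linear mixed model (period fixed, participant random) for GMR and 90% CI. t1/2 was descriptive.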

[2] = Phase I 2-way drug interaction study, safety and tolerability; format: in vivo, healthy adults; conditions: for overall drug interaction, tolerability and safety finding: administered alone or in combination, healthy adults
Summary of the method: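 Open-label, fixed-sequence study in healthy men and women aged 18–55 years with BMI 18.5–31.0 kg/m2. Each drug was given alone and in combination, with a moderate-fat meal 30 min before dosing. Adverse events were monitored along with clinical laboratory values, vital signs, electrocardiography and physical examination, and summarised descriptively.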

[3] = healthy participants administered GSK3640254; cited from earlier work
HIV‐1 subtypes = conditions: no cross-resistance to currently approved antiretroviral treatments; cited from earlier work
[4] = dolutegravir 50 mg + GSK3640254 200 mg QD, after Day 7 dose, n = 16

dolutegravir Tmax (median [min, max]) ([1]; dolutegravir 50 mg + GSK3640254 200 mg QD, Day 7, n = 16) | dolutegravir t1/2, geometric mean (SD Ln) [1, 4] | dolutegravir Cmax, geometric mean (SD Ln) ([1]; dolutegravir 50 mg QD alone, Day 5, steady state, moderate-fat meal, plasma, n = 16) | dolutegravir t1/2, geometric mean (SD Ln) ([1]; dolutegravir 50 mg QD alone, after Day 5 dose, n = 16) | concentration at 24 h ([1]; human, plasma, 50 mg) [ng/mL] | SMILES | GSK3640254 t1/2, geometric mean (SD Ln) [1, 4] | AUC ([1]; human, plasma, 200 mg) [ng·h/mL] | Cmax ([1]; human, plasma, 200 mg) [ng/mL] | Tmax ([1]; human, plasma, 200 mg) [h] | concentration at 24 h ([1]; human, plasma, 200 mg) [ng/mL] | contact dermatitis at the electrocardiographic electrode site ([2]; 16 participants per treatment) [event] | overall drug interaction, tolerability and safety finding [2] | most commonly reported adverse event [3] | inhibition across HIV‐1 subtypes (HIV‐1 subtypes)
– | – | – | – | – | C=C(C)[C@@H]1CC[C@]2(NCCN3CCS(=O)(=O)CC3)CC[C@]3(C)[C@H](CC[C@@H]4[C@@]5(C)CC=C(C6=CC[C@@](CF)(C(=O)O)CC6)C(C)(C)[C@@H]5CC[C@]43C)[C@@H]12 [GSK3640254] | 23.42 (1.16) h | 26700 | 1680 | 5 | 860 | 1 | not associated with drug–drug interactions or major tolerability or safety findings | headaches | demonstrated inhibition
3.0 (1.0, 4.5) h | 14.69 (1.13) h | 4.96 (1.18) μg/mL | 14.49 (1.13) h | 1370 | C[C@@H]1CCO[C@H]2Cn3cc(C(=O)NCc4ccc(F)cc4F)c(=O)c(O)c3C(=O)N12 [dolutegravir, reference compound] | – | – | – | – | – | – | not associated with drug–drug interactions or major tolerability or safety findings | – | –
